Source: ChEMBL document CHEMBL3414528, “Novel naftopidil-related derivatives and their biological effects as alpha1-adrenoceptors antagonists and antiproliferative agents” (Eur J Med Chem, 2015)

Key:
[1] = Cytotoxicity against human PC3 cells; type: functional, cell-based; details: PC-3
[2] = biological target: T1, Alpha-1B adrenergic receptor (Rattus norvegicus, UniProt P15823); test: Antagonist activity at Sprague-Dawley rat spleen adrenergic alpha-1B receptor after 20 mins; details: read-out: pA2 (converted)
T1 sequence (P15823 whole entry): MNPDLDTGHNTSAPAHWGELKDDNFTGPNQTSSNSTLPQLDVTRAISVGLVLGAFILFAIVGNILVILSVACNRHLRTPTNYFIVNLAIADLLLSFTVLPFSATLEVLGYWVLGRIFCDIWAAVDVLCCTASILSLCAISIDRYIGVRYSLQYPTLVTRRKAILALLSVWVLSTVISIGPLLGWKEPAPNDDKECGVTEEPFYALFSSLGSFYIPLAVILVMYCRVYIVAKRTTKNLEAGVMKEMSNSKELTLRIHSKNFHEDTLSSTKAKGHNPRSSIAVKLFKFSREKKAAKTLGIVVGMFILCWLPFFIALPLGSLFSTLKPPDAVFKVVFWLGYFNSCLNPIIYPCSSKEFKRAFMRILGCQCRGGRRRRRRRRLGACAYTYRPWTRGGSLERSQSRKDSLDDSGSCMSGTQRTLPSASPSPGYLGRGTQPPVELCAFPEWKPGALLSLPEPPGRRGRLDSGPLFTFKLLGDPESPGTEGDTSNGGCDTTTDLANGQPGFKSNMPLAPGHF
Outline: (§1)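 Isolated rat tissues (prostatic vas deferens, spleen, thoracic aorta) contracted with cumulative norepinephrine; concentration-response curves recorded in presence of increasing antagonist concentrations, antagonism read as rightward curve shift. Mean ± SEM of five to eight separate experiments.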

Rattus norvegicus [3] = species: Rattus norvegicus; test: Selectivity ratio for Sprague-Dawley rat prostatic vas deferens adrenergic alpha-1A receptor to Sprague-Dawley rat spleen adrenergic alpha-1B receptor
Rattus norvegicus [4] = species: Rattus norvegicus; test: Selectivity ratio for Sprague-Dawley rat thoracic aorta adrenergic alpha-1D receptor to Sprague-Dawley rat spleen adrenergic alpha-1B receptor; type: tissue-based
[5] = Cytotoxicity against human PC3 cells after 48 hrs by WST-8 assay; type: functional, cell-based; details: PC-3, 48 h
DU-145 [6] = test: Cytotoxicity against human DU145 cells; type: functional, cell-based
Rattus norvegicus [7] = species: Rattus norvegicus; test: Selectivity ratio for Sprague-Dawley rat thoracic aorta adrenergic alpha-1D receptor to Sprague-Dawley rat prostatic vas deferens adrenergic alpha-1A receptor
DU-145 [8] = test: Cytotoxicity against human DU145 cells after 48 hrs by WST-8 assay; type: functional, cell-based; details: DU-145, 48 h
LNCaP = test: Cytotoxicity against human LNCAP cells after 48 hrs by WST-8 assay; type: functional, cell-based
[9] = biological target: T2, Alpha-1A adrenergic receptor (Rattus norvegicus, UniProt P43140); test: Antagonist activity at Sprague-Dawley rat prostatic vas deferens adrenergic alpha-1A receptor after 20 mins; details: read-out: pA2 (converted); outline: as §1
T2 sequence (P43140 whole entry): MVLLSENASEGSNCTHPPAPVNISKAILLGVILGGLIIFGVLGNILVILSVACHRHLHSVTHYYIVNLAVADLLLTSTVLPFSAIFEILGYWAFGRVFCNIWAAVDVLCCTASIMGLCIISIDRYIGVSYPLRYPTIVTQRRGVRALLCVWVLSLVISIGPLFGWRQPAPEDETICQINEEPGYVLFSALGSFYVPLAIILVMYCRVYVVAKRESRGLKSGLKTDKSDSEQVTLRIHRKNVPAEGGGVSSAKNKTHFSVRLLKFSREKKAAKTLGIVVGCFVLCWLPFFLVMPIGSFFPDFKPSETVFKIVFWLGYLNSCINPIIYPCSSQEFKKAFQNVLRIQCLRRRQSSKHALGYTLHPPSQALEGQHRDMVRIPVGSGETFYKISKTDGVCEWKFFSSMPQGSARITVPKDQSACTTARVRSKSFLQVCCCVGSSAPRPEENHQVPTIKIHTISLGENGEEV

[10] = biological target: T3, Alpha-1D adrenergic receptor (Rattus norvegicus, UniProt P23944); test: Antagonist activity at Sprague-Dawley rat thoracic aorta adrenergic alpha-1D receptor after 20 mins; details: read-out: pA2 (converted); outline: as §1
T3 sequence (P23944 whole entry): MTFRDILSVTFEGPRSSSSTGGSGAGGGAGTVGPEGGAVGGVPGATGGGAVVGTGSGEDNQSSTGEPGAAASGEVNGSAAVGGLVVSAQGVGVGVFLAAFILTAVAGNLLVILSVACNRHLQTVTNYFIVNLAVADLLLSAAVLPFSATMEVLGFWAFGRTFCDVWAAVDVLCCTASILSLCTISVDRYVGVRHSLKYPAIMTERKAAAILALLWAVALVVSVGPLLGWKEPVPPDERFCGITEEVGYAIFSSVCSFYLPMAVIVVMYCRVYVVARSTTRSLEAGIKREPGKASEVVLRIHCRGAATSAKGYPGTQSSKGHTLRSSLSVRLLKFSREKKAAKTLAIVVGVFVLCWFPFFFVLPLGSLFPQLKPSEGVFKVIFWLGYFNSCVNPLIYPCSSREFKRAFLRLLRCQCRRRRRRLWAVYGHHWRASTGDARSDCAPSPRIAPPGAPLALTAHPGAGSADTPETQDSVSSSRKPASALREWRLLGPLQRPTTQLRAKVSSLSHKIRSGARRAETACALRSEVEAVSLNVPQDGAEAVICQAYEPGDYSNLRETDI

| SMILES | IC50 [1] | Kb [2] | Ratio (Rattus norvegicus [3]) | Ratio (Rattus norvegicus [4]) | IC50 [5] | IC50 (DU-145 [6]) | Ratio (Rattus norvegicus [7]) | IC50 (DU-145 [8]) | IC50 (LNCaP) | Kb [9] | Kb [10] |
| --- | --- | --- | --- | --- | --- | --- | --- | --- | --- | --- | --- |
| COc1ccccc1N1CCN(CC(O)COc2cccc3ccccc23)CC1 (stereo not drawn) [NAFTOPIDIL] | 33.2 µM | 0.178 µM | 5.4 | 15.1 | > 50 µM | 22.2 µM | 2.8 | > 50 µM | > 50 µM | 0.0331 µM | 0.0117 µM |
| COc1ccccc1N1CCN(CCCNC(=O)c2cc3cc(O)ccc3[nH]2)CC1 | – | 0.155 µM | 2.8 | 5.6 | – | – | 2 | – | – | 0.055 µM | 0.0269 µM |
| COc1cc2nc(N3CCN(C(=O)C4COc5ccccc5O4)CC3)nc(N)c2cc1OC (stereo not drawn) [DOXAZOSIN] | – | – | – | – | > 50 µM | – | – | – | – | – | – |
| COc1ccccc1N1CCN(CCCNC(=O)c2ccc3[nH]ccc3c2)CC1 | – | 0.123 µM | 4.7 | 10.5 | – | – | 2.2 | – | – | 0.0263 µM | 0.0117 µM |
| COc1ccccc1N1CCN(CCCNC(=O)c2cn(C)c3ccccc23)CC1 | – | 0.166 µM | 3.2 | 30.2 | – | – | 9.6 | – | – | 0.0525 µM | 0.0055 µM |
| COc1ccccc1N1CCN(CCCNC(=O)c2cc3cccc([N+](=O)[O-])c3[nH]2)CC1 | – | 0.646 µM | 11 | 22.9 | – | – | 2.1 | – | – | 0.0589 µM | 0.0282 µM |
| COc1ccc2[nH]c(C(=O)NCCCN3CCN(c4ccccc4OC)CC3)cc2c1 | – | 1.45 µM | 18.6 | 24.5 | – | – | 1.3 | – | – | 0.0776 µM | 0.0589 µM |
| COc1ccccc1N1CCN(CCCNC(=O)CCc2c[nH]c3ccccc23)CC1 | – | 0.219 µM | 1.1 | 6.3 | – | – | 5.6 | – | – | 0.195 µM | 0.0347 µM |
| COc1ccccc1N1CCN(CCCNC(=O)c2cc3ccc(Br)cc3[nH]2)CC1 | – | 0.209 µM | 3 | 13.8 | 31.2 µM | – | 4.6 | 39.3 µM | 26.7 µM | 0.0692 µM | 0.0151 µM |
| COc1ccccc1N1CCN(CCCNC(=O)c2cc3cc(Cl)ccc3[nH]2)CC1 | – | 0.257 µM | 5.4 | 13.2 | 36.9 µM | – | 2.5 | 47 µM | 28.4 µM | 0.0479 µM | 0.0195 µM |
| COc1ccccc1N1CCN(CCCNC(=O)CCCc2c[nH]c3ccccc23)CC1 | – | 0.0955 µM | 7.6 | 18.6 | > 100 µM | – | 2.5 | > 100 µM | 52.3 µM | 0.0126 µM | 0.00513 µM |
| COc1cc2nc(N3CCN(C(=O)C4CCCO4)CC3)nc(N)c2cc1OC (stereo not drawn) [TERAZOSIN] | – | 0.00257 µM | – | – | – | – | – | – | – | – | 0.00148 µM |
| COc1ccccc1N1CCN(CCCNC(=O)Cc2c[nH]c3ccccc23)CC1 | – | 0.513 µM | 64.6 | 97.7 | – | – | 1.5 | – | – | 0.00794 µM | 0.00525 µM |
